Source: ChEMBL document CHEMBL1781959, “Synthesis and in vitro antitumor activity of substituted quinazoline and quinoxaline derivatives: search for anticancer agent” (Eur J Med Chem, 2011)

Assays:
Type in all cases: functional
HL-60(TB) = assay: Anticancer activity against human HL-60(TB) cells assessed as cell growth promotion at 10^-5 M after 48 hrs by SRB assay relative to control
Outline: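 NCI-60 single-dose screen: compound at 10^-5 M, 48 h at 37 °C, 5% CO2; cells grown in RPMI 1640 with 5% FBS and 2 mM L-glutamine, pre-incubated 24 h before dosing. Adherent cells fixed with cold TCA; endpoint is sulforhodamine B protein staining. Percent growth of treated cells is reported relative to untreated control.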

OVCAR-3 = assay: Anticancer activity against human OVCAR3 cells assessed as cell growth promotion at 10^-5 M after 48 hrs by SRB assay relative to control
NCI/ADR-RES = assay: Anticancer activity against human NCI/ADR-RES cells assessed as cell growth promotion at 10^-5 M after 48 hrs by SRB assay relative to control
DU-145 = assay: Anticancer activity against human DU145 cells assessed as cell growth promotion at 10^-5 M after 48 hrs by SRB assay relative to control
[1] = Anticancer activity against human […] cells assessed as cell growth promotion at 10^-5 M after 48 hrs by SRB assay relative to control
SN12C = assay: Anticancer activity against human SN12C cells assessed as cell growth promotion at 10^-5 M after 48 hrs by SRB assay relative to control
IGROV-1 = assay: Anticancer activity against human IGROV1 cells assessed as cell growth promotion at 10^-5 M after 48 hrs by SRB assay relative to control
HCT-116 = assay: Anticancer activity against human HCT116 cells assessed as cell growth promotion at 10^-5 M after 48 hrs by SRB assay relative to control
786-0 = assay: Anticancer activity against human 786-0 cells assessed as cell growth promotion at 10^-5 M after 48 hrs by SRB assay relative to control
CCRF-CEM = assay: Anticancer activity against human CCRF-CEM cells assessed as cell growth promotion at 10^-5 M after 48 hrs by SRB assay relative to control
U-251 = assay: Anticancer activity against human U251 cells assessed as cell growth promotion at 10^-5 M after 48 hrs by SRB assay relative to control
HCC 2998 = assay: Anticancer activity against human HCC2998 cells assessed as cell growth promotion at 10^-5 M after 48 hrs by SRB assay relative to control
TK-10 = assay: Anticancer activity against human TK10 cells assessed as cell growth promotion at 10^-5 M after 48 hrs by SRB assay relative to control
SK-MEL-5 = assay: Anticancer activity against human SK-MEL-5 cells assessed as cell growth promotion at 10^-5 M after 48 hrs by SRB assay relative to control
SR = assay: Anticancer activity against human SR cells assessed as cell growth promotion at 10^-5 M after 48 hrs by SRB assay relative to control
SNB-19 = assay: Anticancer activity against human SNB19 cells assessed as cell growth promotion at 10^-5 M after 48 hrs by SRB assay relative to control
SF-268 = assay: Anticancer activity against human SF268 cells assessed as cell growth promotion at 10^-5 M after 48 hrs by SRB assay relative to control
SF-295 = assay: Anticancer activity against human SF295 cells assessed as cell growth promotion at 10^-5 M after 48 hrs by SRB assay relative to control
Malme-3M = assay: Anticancer activity against human MALME-3M cells assessed as cell growth promotion at 10^-5 M after 48 hrs by SRB assay relative to control
MDA-MB-231 = assay: Anticancer activity against human MDA-MB-231 cells assessed as cell growth promotion at 10^-5 M after 48 hrs by SRB assay relative to control
PC-3 = assay: Anticancer activity against human PC3 cells assessed as cell growth promotion at 10^-5 M after 48 hrs by SRB assay relative to control
MCF7 = assay: Anticancer activity against human MCF7 cells assessed as cell growth promotion at 10^-5 M after 48 hrs by SRB assay relative to control
MDA-MB-435 = assay: Anticancer activity against human MDA-MB-435 cells assessed as cell growth promotion at 10^-5 M after 48 hrs by SRB assay relative to control
MDA-MB-468 = assay: Anticancer activity against human MDA-MB-468 cells assessed as cell growth promotion at 10^-5 M after 48 hrs by SRB assay relative to control
MOLT-4 = assay: Anticancer activity against human MOLT4 cells assessed as cell growth promotion at 10^-5 M after 48 hrs by SRB assay relative to control
ACHN = assay: Anticancer activity against human ACHN cells assessed as cell growth promotion at 10^-5 M after 48 hrs by SRB assay relative to control
M14 = assay: Anticancer activity against human M14 cells assessed as cell growth promotion at 10^-5 M after 48 hrs by SRB assay relative to control
NCI-H23 = assay: Anticancer activity against human NCI-H23 cells assessed as cell growth promotion at 10^-5 M after 48 hrs by SRB assay relative to control
OVCAR-5 = assay: Anticancer activity against human OVCAR5 cells assessed as cell growth promotion at 10^-5 M after 48 hrs by SRB assay relative to control
UACC-62 = assay: Anticancer activity against human UACC62 cells assessed as cell growth promotion at 10^-5 M after 48 hrs by SRB assay relative to control
OVCAR-8 = assay: Anticancer activity against human OVCAR8 cells assessed as cell growth promotion at 10^-5 M after 48 hrs by SRB assay relative to control
A549 = assay: Anticancer activity against human A549 cells assessed as cell growth promotion at 10^-5 M after 48 hrs by SRB assay relative to control
K562 = assay: Anticancer activity against human K562 cells assessed as cell growth promotion at 10^-5 M after 48 hrs by SRB assay relative to control
NCI-H226 = assay: Anticancer activity against human NCI-H226 cells assessed as cell growth promotion at 10^-5 M after 48 hrs by SRB assay relative to control
SF-539 = assay: Anticancer activity against human SF539 cells assessed as cell growth promotion at 10^-5 M after 48 hrs by SRB assay relative to control
KM12 = assay: Anticancer activity against human KM12 cells assessed as cell growth promotion at 10^-5 M after 48 hrs by SRB assay relative to control
UO-31 = assay: Anticancer activity against human UO31 cells assessed as cell growth promotion at 10^-5 M after 48 hrs by SRB assay relative to control
NCI-H322M = assay: Anticancer activity against human NCI-H322M cells assessed as cell growth promotion at 10^-5 M after 48 hrs by SRB assay relative to control
CAKI-1 = assay: Anticancer activity against human Caki1 cells assessed as cell growth promotion at 10^-5 M after 48 hrs by SRB assay relative to control
UACC-257 = assay: Anticancer activity against human UACC257 cells assessed as cell growth promotion at 10^-5 M after 48 hrs by SRB assay relative to control
EKVX = assay: Anticancer activity against human EKVX cells assessed as cell growth promotion at 10^-5 M after 48 hrs by SRB assay relative to control
RXF 393 = assay: Anticancer activity against human RXF393 cells assessed as cell growth promotion at 10^-5 M after 48 hrs by SRB assay relative to control
HCT-15 = assay: Anticancer activity against human HCT15 cells assessed as cell growth promotion at 10^-5 M after 48 hrs by SRB assay relative to control
HOP-62 = assay: Anticancer activity against human HOP62 cells assessed as cell growth promotion at 10^-5 M after 48 hrs by SRB assay relative to control
LOX IMVI = assay: Anticancer activity against human LOXIMVI cells assessed as cell growth promotion at 10^-5 M after 48 hrs by SRB assay relative to control
COLO 205 = assay: Anticancer activity against human COLO205 cells assessed as cell growth promotion at 10^-5 M after 48 hrs by SRB assay relative to control
HT-29 = assay: Anticancer activity against human HT-29 cells assessed as cell growth promotion at 10^-5 M after 48 hrs by SRB assay relative to control
SK-MEL-28 = assay: Anticancer activity against human SK-MEL-28 cells assessed as cell growth promotion at 10^-5 M after 48 hrs by SRB assay relative to control

## Brc1cccc(/C=C/c2nc3ccccc3nc2SCc2nc3ccccc3[nH]2)c1
HL-60(TB)
  Activity: 96.53%
OVCAR-3
  Activity: 92.52%
NCI/ADR-RES
  Activity: 89.75%
DU-145
  Activity: 97.76%
[1]
  Activity: 108%
SN12C
  Activity: 88.36%
IGROV-1
  Activity: 101%
HCT-116
  Activity: 78.83%
786-0
  Activity: 95.67%
CCRF-CEM
  Activity: 99.77%
U-251
  Activity: 90.27%
HCC 2998
  Activity: 99.44%
TK-10
  Activity: 103%
SK-MEL-5
  Activity: 96.24%
SR
  Activity: 97.29%
SNB-19
  Activity: 94.19%
SF-268
  Activity: 94.82%
SF-295
  Activity: 100%
Malme-3M
  Activity: 86.98%
MDA-MB-231
  Activity: 93.29%
PC-3
  Activity: 125%
MCF7
  Activity: 61.74%
MDA-MB-435
  Activity: 90.95%
MDA-MB-468
  Activity: 101%
MOLT-4
  Activity: 84.4%
ACHN
  Activity: 102%
M14
  Activity: 102%
NCI-H23
  Activity: 93.86%
OVCAR-5
  Activity: 94.9%
UACC-62
  Activity: 79.86%
OVCAR-8
  Activity: 97.32%
A549
  Activity: 100%
K562
  Activity: 79.2%
NCI-H226
  Activity: 96.35%
SF-539
  Activity: 101%
KM12
  Activity: 90.27%
UO-31
  Activity: 63.7%
NCI-H322M
  Activity: 95.01%
CAKI-1
  Activity: 69.32%
UACC-257
  Activity: 93.79%
EKVX
  Activity: 79.01%
RXF 393
  Activity: 105%
HCT-15
  Activity: 101%
HOP-62
  Activity: 97.73%
LOX IMVI
  Activity: 91.83%
COLO 205
  Activity: 119%
HT-29
  Activity: 94.19%
SK-MEL-28
  Activity: 86.57%
